pKi: −log10 of the molar value.

System in one assay: not listed separately
In words: Displacement of [3H] ifenprodil from GluN2B/GluN1a (unknown origin) expressed in mouse L(tk-) cell membranes incubated for 120 mins by scintillation counting method. On the set-up: species or system Homo sapiens.
Settings: not given
The procedure, abridged:
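Membranes from mouse L(tk-) cells co-transfected with dexamethasone-inducible GluN1a/GluN2B (1:5), induced 24 h with 4 μM dexamethasone plus 4 μM ketamine.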
(In general: Loss of bound radioactivity is the signal in a displacement assay; it reports binding, not function.)
Regarding `FCCOc1ccc2c(c1)CCN(CCC(F)Cc1ccccc1)CC2` (stereo unspecified), the pKi – broadly, −log10 of the Ki, conventionally taken in molar units – is 6.46.
Same read-out and setting: the same measure for `Oc1ccc2c(c1)CCN(CCCCc1ccccc1)CC2`: 8.00; for `OC1CN(CCC(F)Cc2ccccc2)CCc2cc(OCc3ccccc3)ccc21` (stereo unspecified): 6.09; for `FC(CCOc1ccc2c(c1)CCN(CCC(F)Cc1ccccc1)CC2)Cc1ccccc1` (stereo unspecified): 6.60.
Molecule `COc1ccc2c(c1)CCN(CC(F)CCc1ccccc1)CC2` (stereo unspecified) had a pKi of 6.22. This pKi is 0.38 log units lower than that of the molecule before.
Same read-out and setting: as for `Oc1ccc2c(c1)CCN(CCC(F)Cc1ccccc1)CC2` (racemic) [listing 1 of 2 here], the figure is 7.80; as for `OC1CN(CCCCc2ccccc2)CCc2cc(OCc3ccccc3)ccc21` (stereo unspecified), 6.30.
With `COc1ccc2c(c1)CCN(CC(F)CCc1ccccc1)CC2O` (stereo unspecified), the pKi was 6.30.
Take `OC1CN(CC(F)CCc2ccccc2)CCc2cc(OCc3ccccc3)ccc21` (stereo unspecified): the pKi is 6.11. This pKi and that of the molecule before are within 0.2 log units of each other.
In turn, `FC(CCc1ccccc1)CN1CCc2ccccc2CC1` (stereo unspecified) showed a negative logarithm of the Ki (pKi) of 6.62. This pKi is 0.51 log units higher than that of the molecule before.
The same measure, in the same setting: as for `Oc1ccc2c(c1)CCN(CC(F)CCc1ccccc1)CC2` (stereo unspecified), the figure is 7.07; as for `COc1ccc2c(c1)CCN(CCC(F)Cc1ccccc1)CC2O` (stereo unspecified), 6.20; as for `Oc1ccc2c(c1)CCN(CCC(F)Cc1ccccc1)CC2O` (stereo unspecified), 6.37.
In turn, `OC(CN1CCC(Cc2ccc(F)cc2)CC1)c1ccc(Cl)cc1` (stereo unspecified) [ELIPRODIL] had a negative-log Ki (pKi) of 7.89.
Molecule `Oc1ccc2c(c1)CCN(CCC(F)Cc1ccccc1)CC2` (single isomer, unassigned; (+)) showed a negative logarithm of the Ki (pKi) of 7.27.
The molecule `Oc1ccc2c(c1)CCN(CCC(F)Cc1ccccc1)CC2` (single isomer, unassigned; (-)) showed a pKi of 7.19. The pKi values of the last two molecules are within 0.2 log units of each other.
For the molecule `COc1ccc2c(c1)CCN(CCCCc1ccccc1)CC2`, the pKi is 7.26.

In another assay the target is Sigma non-opioid intracellular receptor 1 (Cavia porcellus, UniProt Q60492). The assay is classed as cell membranes.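 Also: radioligand displacement of [3H]-(+)-pentazocine from guinea pig brain cortex membranes, 120 min incubation, bound radioactivity read by scintillation counting.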
Chain of Sigma non-opioid intracellular receptor 1 (Q60492 whole entry): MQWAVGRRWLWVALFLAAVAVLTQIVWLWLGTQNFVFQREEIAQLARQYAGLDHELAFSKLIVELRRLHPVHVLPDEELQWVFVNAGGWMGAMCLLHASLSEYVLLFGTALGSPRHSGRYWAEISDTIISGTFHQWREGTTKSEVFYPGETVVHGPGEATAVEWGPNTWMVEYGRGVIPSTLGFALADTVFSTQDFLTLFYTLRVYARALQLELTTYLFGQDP
Settings: not given
Turning to `FCCOc1ccc2c(c1)CCN(CCC(F)Cc1ccccc1)CC2` (stereo unspecified), the negative-log Ki (pKi) is 7.60.
With `Oc1ccc2c(c1)CCN(CCCCc1ccccc1)CC2`, the pKi was 7.49.
As to `OC1CN(CCC(F)Cc2ccccc2)CCc2cc(OCc3ccccc3)ccc21` (stereo unspecified), the pKi is 6.74.
`FC(CCOc1ccc2c(c1)CCN(CCC(F)Cc1ccccc1)CC2)Cc1ccccc1` (stereo unspecified) showed a negative-log Ki (pKi) of 6.73.
Turning to `COc1ccc2c(c1)CCN(CC(F)CCc1ccccc1)CC2` (stereo unspecified), the pKi is 6.67. This pKi and that of the molecule before are within 0.2 log units of each other.
Take `Oc1ccc2c(c1)CCN(CCC(F)Cc1ccccc1)CC2` (racemic) [listing 1 of 2 here]: the pKi is 7.77.
On the same count and under the same terms, as for `COc1ccc2c(c1)CCN(CC(F)CCc1ccccc1)CC2O` (stereo unspecified), the figure is 6.23; as for `OC1CN(CC(F)CCc2ccccc2)CCc2cc(OCc3ccccc3)ccc21` (stereo unspecified), 6.41; as for `FC(CCc1ccccc1)CN1CCc2ccccc2CC1` (stereo unspecified), 6.97.
With `Oc1ccc2c(c1)CCN(CC(F)CCc1ccccc1)CC2` (stereo unspecified), the negative-log Ki (pKi) was 7.15.
On the same count and under the same terms, the same measure for `COc1ccc2c(c1)CCN(CCC(F)Cc1ccccc1)CC2O` (stereo unspecified): 6.68.
For the molecule `Oc1ccc2c(c1)CCN(CCC(F)Cc1ccccc1)CC2O` (stereo unspecified), the pKi is 5.85.
Take `Oc1ccc2c(c1)CCN(CCC(F)Cc1ccccc1)CC2` (single isomer, unassigned; (+)): the negative-log Ki (pKi) is 8.00. Against the preceding molecule, the pKi is 2.15 log units higher.
Still for that read-out and setting: the same measure for `Oc1ccc2c(c1)CCN(CCC(F)Cc1ccccc1)CC2` (single isomer, unassigned; (-)): 7.60; for `COc1ccc2c(c1)CCN(CCCCc1ccccc1)CC2`: 7.96.

The target in the next assay is T1, Sigma intracellular receptor 2 (Rattus norvegicus, UniProt Q5U3Y7).
T1 sequence (Q5U3Y7 whole entry): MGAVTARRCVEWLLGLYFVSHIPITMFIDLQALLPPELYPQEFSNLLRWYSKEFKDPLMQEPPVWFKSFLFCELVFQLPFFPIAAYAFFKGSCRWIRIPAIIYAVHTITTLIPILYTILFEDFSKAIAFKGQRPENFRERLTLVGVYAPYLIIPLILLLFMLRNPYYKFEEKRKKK
In words: Displacement of [3H]-di-o-tolylguanidine from sigma2 receptor in rat liver membranes incubated for 120 mins by scintillation counting method. The assay is classed as cell membranes.
Settings: not given
Regarding `FCCOc1ccc2c(c1)CCN(CCC(F)Cc1ccccc1)CC2` (stereo unspecified), the pKi is 6.28.
Molecule `Oc1ccc2c(c1)CCN(CCCCc1ccccc1)CC2` gave a pKi of 7.92.
Regarding `OC1CN(CCC(F)Cc2ccccc2)CCc2cc(OCc3ccccc3)ccc21` (stereo unspecified), the pKi is 5.74.
With `FC(CCOc1ccc2c(c1)CCN(CCC(F)Cc1ccccc1)CC2)Cc1ccccc1` (stereo unspecified), the negative logarithm of the Ki (pKi) is 6.19.
Molecule `COc1ccc2c(c1)CCN(CC(F)CCc1ccccc1)CC2` (stereo unspecified) gave a pKi of 6.13.
On the same count and under the same terms, as for `Oc1ccc2c(c1)CCN(CCC(F)Cc1ccccc1)CC2` (racemic) [listing 1 of 2 here], the figure is 7.41; as for `COc1ccc2c(c1)CCN(CC(F)CCc1ccccc1)CC2O` (stereo unspecified), 5.10.
On to `OC1CN(CC(F)CCc2ccccc2)CCc2cc(OCc3ccccc3)ccc21` (stereo unspecified), for which the negative-log Ki (pKi) was 5.85.
The molecule `FC(CCc1ccccc1)CN1CCc2ccccc2CC1` (stereo unspecified) gave a pKi of 6.48.
The same measure, in the same setting: the same measure for `Oc1ccc2c(c1)CCN(CC(F)CCc1ccccc1)CC2` (stereo unspecified): 6.82; for `COc1ccc2c(c1)CCN(CCC(F)Cc1ccccc1)CC2O` (stereo unspecified): 5.35; for `Oc1ccc2c(c1)CCN(CCC(F)Cc1ccccc1)CC2O` (stereo unspecified): 6.89.
The molecule `Oc1ccc2c(c1)CCN(CCC(F)Cc1ccccc1)CC2` (single isomer, unassigned; (+)) had a pKi of 7.31.
On to `Oc1ccc2c(c1)CCN(CCC(F)Cc1ccccc1)CC2` (single isomer, unassigned; (-)), for which the pKi was 7.20.
As to `COc1ccc2c(c1)CCN(CCCCc1ccccc1)CC2`, the negative-log Ki (pKi) was 7.25.

System in a further assay: not listed separately
In words: Selectivity ratio of Ki for sigma2 receptor in rat liver membranes to ratio of Ki for GluN2B/GluN1a (unknown origin) expressed in mouse L(tk-) cell membranes. The assay is classed as cell-based.
Settings: not given
For the molecule `OC1CN(CCC(F)Cc2ccccc2)CCc2cc(OCc3ccccc3)ccc21` (stereo unspecified), the Ratio Ki was determined as 2.
On to `OC1CN(CCCCc2ccccc2)CCc2cc(OCc3ccccc3)ccc21` (stereo unspecified), for which the Ratio Ki is 2.
The same measure, in the same setting: as for `COc1ccc2c(c1)CCN(CC(F)CCc1ccccc1)CC2O` (stereo unspecified), the figure is 15; as for `OC1CN(CC(F)CCc2ccccc2)CCc2cc(OCc3ccccc3)ccc21` (stereo unspecified), 2.
Regarding `COc1ccc2c(c1)CCN(CCC(F)Cc1ccccc1)CC2O` (stereo unspecified), the Ratio Ki was 7.

System in another assay: not listed separately
In words: Selectivity ratio of Ki for sigma1 receptor in guinea pig brain cortex membranes to ratio of Ki for GluN2B/GluN1a (unknown origin) expressed in mouse L(tk-) cell membranes. In kind it is cell-based.
Settings: not given
As for `Oc1ccc2c(c1)CCN(CCCCc1ccccc1)CC2O` (stereo unspecified), the Ratio Ki lay within 2 to 3.
On to `Oc1ccc2c(c1)CCN(CCCCc1ccccc1)CC2`, for which the Ratio Ki was in the range of 2 to 3.
Take `Oc1ccc2c(c1)CCN(CCC(F)Cc1ccccc1)CC2O` (stereo unspecified): the Ratio Ki was 2 to 3.

The species entered for another assay is Sus scrofa. The following applies: at 1 µM.
`Oc1ccc2c(c1)CCN(CCC(F)Cc1ccccc1)CC2` (racemic) [listing 2 of 2 here]: the inhibition (commonly how much of the control response was suppressed) worked out at 15%.
On the same count and under the same terms, the same measure for `Oc1ccc2c(c1)CCN(CCCCc1ccccc1)CC2O` (stereo unspecified): 35%; for `OC1CN(CCC(F)Cc2ccccc2)CCc2cc(OCc3ccccc3)ccc21` (stereo unspecified): 0%; for `COc1ccc2c(c1)CCN(CC(F)CCc1ccccc1)CC2` (stereo unspecified): 0%.
In turn, `COc1ccc2c(c1)CCN(CC(F)CCc1ccccc1)CC2O` (stereo unspecified) had an inhibition of 0%.
`OC1CN(CC(F)CCc2ccccc2)CCc2cc(OCc3ccccc3)ccc21` (stereo unspecified): the inhibition amounted to 0%.
On the same count and under the same terms, the same measure for `FC(CCc1ccccc1)CN1CCc2ccccc2CC1` (stereo unspecified): 0%; for `Oc1ccc2c(c1)CCN(CC(F)CCc1ccccc1)CC2` (stereo unspecified): 0%.
`COc1ccc2c(c1)CCN(CCC(F)Cc1ccccc1)CC2O` (stereo unspecified) had an inhibition of 0%.
Regarding `Oc1ccc2c(c1)CCN(CCC(F)Cc1ccccc1)CC2O` (stereo unspecified), the inhibition turned out to be 8%.
Take `COc1ccc2c(c1)CCN(CCCCc1ccccc1)CC2`: the inhibition worked out at 0%.

Values taken from ChEMBL document CHEMBL4393719, “Tetrahydro-3-benzazepines with fluorinated side chains as NMDA and σ1 receptor antagonists: Synthesis, receptor affinity, selectivity and antiallodynic activity” (Eur J Med Chem, 2019).
